Test results published in ChEMBL document CHEMBL4028917, “(+)-Methyl (1R,2S)-2-{[4-(4-Chlorophenyl)-4-hydroxypiperidin-1-yl]methyl}-1-phenylcyclopropanecarboxylate [(+)-MR200] Derivatives as Potent and Selective Sigma Receptor Ligands: Stereochemistry and Pharmacological Properties” (J Med Chem, 2018).
Converted amounts (≈) assume the structure as drawn. The source made the active and inactive calls. The calls are words filed in the database; no cut-off is given here.

Legend:
[1] = biological target: Sigma non-opioid intracellular receptor 1 (Cavia porcellus, UniProt Q60492); experiment: Displacement of [3H]-(+)-pentazocine from sigma1 receptor in guinea pig brain membrane after 150 mins by liquid scintillation counting method; assay type: cell membranes
[2] = Displacement of [3H]-(+)-DTG from sigma2 receptor in guinea pig brain membrane after 120 mins by liquid scintillation counting method; assay type: cell membranes, Cavia porcellus
[3] = biological target: D(1A) dopamine receptor (Rattus norvegicus, UniProt P18901); experiment: Binding affinity to dopamine D1 receptor in rat striatum by liquid scintillation counting method
[4] = biological target: D(2) dopamine receptor (Rattus norvegicus, UniProt P61169); experiment: Displacement of [3H]-spiperone from dopamine D2 receptor in rat strriatum after 15 mins by liquid scintillation counting method
[5] = species on record: Cavia porcellus; experiment: Selectivity index, ratio of Ki for sigma2 receptor in guinea pig brain membrane […]; assay type: cell membranes
[6] = test system: Mus musculus; experiment: Antinociceptive activity in CD1 mouse model of mechanical nociception assessed as effect on struggle response latency at 8 mg/kg, sc administered 30 mins before behavioral evaluation by paw pressure test; assay type: functional, organism-based
How it was run: (§1)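 Female CD1 mice (25–30 g) in the paw pressure test. A 450 g blunt cone was pressed on the dorsal hindpaw until a struggle response, and latency (s) was recorded. Each hindpaw was tested twice, alternately, 1 min apart. Morphine (4 mg/kg) or HPMC vehicle was given s.c. 30 min before testing. Test drugs were given s.c. in HPMC 5 min before morphine. Mean ± SEM, 6–8 animals; one-way ANOVA with Bonferroni.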

[7] = test system: Plasma; experiment: Enzymatic stability of the compound in rat plasma assessed observed rate constant; assay type: ADME, cell-free
How it was run: (§2)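 Hydrolysis was followed at 37 °C in rat, mouse or human plasma. Half-life (h) and observed rate constant (h⁻¹) were derived; means ± SD of three experiments.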

[8] = Aqueous solubility of the compound; assay type: physicochemical
How it was run: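 Water solubility (mg/mL) was measured experimentally; mean ± SD of three experiments.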

[9] = Chemical stability of the compound at pH 1.3 assessed as half life; assay type: physicochemical; conditions: buffer
How it was run: (§3)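 Chemical stability was tested in vitro at 37 °C in aqueous buffer at pH 1.3 (non-enzymatic simulated gastric fluid) or pH 7.4. Half-life and k_obs were reported; means ± SD of three experiments.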

[10] = Chemical stability of the compound at pH 7.4 assessed as half life; assay type: physicochemical; conditions: buffer; how it was run: as §3
[11] = Chemical stability at pH 1.3 assessed as observed rate constant; assay type: physicochemical; conditions: buffer; how it was run: as §3
[12] = Chemical stability at pH 7.4 assessed as observed rate constant; assay type: physicochemical; conditions: buffer; how it was run: as §3
[13] = Enzymatic stability of the compound in rat plasma assessed as half life; assay type: ADME, cell-free; how it was run: as §2
[14] = Enzymatic stability of the compound in mouse plasma assessed as half life; assay type: ADME, cell-free; how it was run: as §2
[15] = test system: Plasma; experiment: Enzymatic stability of the compound in mouse plasma assessed observed rate constant; assay type: ADME, cell-free; how it was run: as §2
[16] = Enzymatic stability of the compound in human plasma assessed as half life; assay type: ADME, cell-free; how it was run: as §2
[17] = test system: Plasma; experiment: Enzymatic stability of the compound in human plasma assessed observed rate constant; assay type: ADME, cell-free; how it was run: as §2
[18] = test system: Mus musculus; experiment: (§4) Antinociceptive activity in CD1 mouse model of mechanical nociception assessed as increase in morphine-induced struggle response latency at 16 to 32 mg/kg, sc administered 30 mins before behavioral evaluation by paw pressure test; assay type: functional, organism-based; how it was run: as §1
[19] = biological target: D(3) dopamine receptor (Rattus norvegicus) (UniProt P19020); experiment: Binding affinity to dopamine D3 receptor in rat olfactory tubercle by liquid scintillation counting method
[20] = species on record: Homo sapiens; experiment: Binding affinity to dopamine D4.2 receptor (unknown origin) by liquid scintillation counting method
[21] = biological target: 5-hydroxytryptamine receptor 2A (Rattus norvegicus) (UniProt P14842); experiment: Binding affinity to 5-HT2A receptor in rat cortex by liquid scintillation counting method
[22] = biological target: T1, 5-hydroxytryptamine receptor 3A (Rattus norvegicus) (UniProt P35563); experiment: Binding affinity to 5-HT3 receptor in rat cortex by liquid scintillation counting method
T1 sequence (whole entry): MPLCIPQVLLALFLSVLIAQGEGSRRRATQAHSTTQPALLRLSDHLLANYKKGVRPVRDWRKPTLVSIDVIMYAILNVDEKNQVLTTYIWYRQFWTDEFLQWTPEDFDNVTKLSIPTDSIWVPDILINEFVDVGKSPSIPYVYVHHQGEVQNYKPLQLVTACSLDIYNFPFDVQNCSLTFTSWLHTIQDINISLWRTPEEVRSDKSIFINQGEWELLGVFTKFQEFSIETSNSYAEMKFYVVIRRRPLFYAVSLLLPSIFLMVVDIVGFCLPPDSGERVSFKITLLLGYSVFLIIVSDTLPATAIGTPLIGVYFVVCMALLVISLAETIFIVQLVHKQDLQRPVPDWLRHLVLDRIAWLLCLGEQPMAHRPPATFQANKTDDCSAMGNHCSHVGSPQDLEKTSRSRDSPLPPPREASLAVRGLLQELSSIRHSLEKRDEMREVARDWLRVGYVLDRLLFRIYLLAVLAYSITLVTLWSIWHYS

[23] = biological target: Adrenergic receptor alpha-1 (Rattus norvegicus) (UniProt P15823+P23944+P43140); experiment: Binding affinity to adrenergic alpha1 receptor in rat cortex by liquid scintillation counting method
[24] = test system: Mus musculus; experiment: Reversal of 8 mg/kg, sc BD-1063-induced potentiation of morphine-induced antinociceptive activity in CD1 mouse model of mechanical nociception by measuring struggle response latency at 32 mg/kg, sc administered 30 mins before behavioral evaluation by paw pressure test; assay type: functional, organism-based; how it was run: as §1
[25] = test system: Mus musculus; experiment: Antinociceptive activity in CD1 mouse model of mechanical nociception assessed as effect on struggle response latency at 4 mg/kg, sc administered 30 mins before behavioral evaluation by paw pressure test; assay type: functional, organism-based
How it was run: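 Female CD1 mice (25–30 g). Paw pressure test: a blunt cone applied 450 g to the dorsal hindpaw until a struggle response; latency (s) recorded. Each hindpaw was tested twice, alternately, at 1 min intervals. Morphine or HPMC vehicle was given s.c. 30 min before testing. Values are the mean ± SEM of both hindpaws from 6–8 animals; one-way ANOVA with Bonferroni test.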

[26] = test system: Mus musculus; experiment: as §4, with “at” for “at 16 to”, “evaluation co-treated with 32 mg/kg, sc prototypical sigma1 receptor agonist PRE-084 administered 5 min before injection of morphine” for “evaluation”; assay type: functional, organism-based; how it was run: as §1
[27] = test system: Mus musculus; experiment: Antinociceptive activity in CD1 mouse model of mechanical nociception assessed as effect on struggle response latency at 16 to 32 mg/kg, sc administered 30 mins before behavioral evaluation by paw pressure test; assay type: functional, organism-based; how it was run: as §1
[28] = test system: Mus musculus; experiment: Antinociceptive activity in CD1 mouse model of mechanical nociception assessed as increase in morphine-induced struggle response latency at 12 to 16 mg/kg, sc administered 30 mins before behavioral evaluation by paw pressure test; assay type: functional, organism-based; how it was run: as §1
[29] = test system: Mus musculus; experiment: Antinociceptive activity in sc dosed CD1 mouse model of mechanical nociception assessed as increase in morphine-induced struggle response latency administered 30 mins before behavioral evaluation by paw pressure test; assay type: functional, organism-based; how it was run: as §1
[30] = test system: Mus musculus; experiment: Antinociceptive activity in CD1 mouse model of mechanical nociception assessed as effect on struggle response latency at 32 mg/kg, sc administered 30 mins before behavioral evaluation by paw pressure test; assay type: functional, organism-based; how it was run: as §1

Chain of D(2) dopamine receptor (P61169 whole entry): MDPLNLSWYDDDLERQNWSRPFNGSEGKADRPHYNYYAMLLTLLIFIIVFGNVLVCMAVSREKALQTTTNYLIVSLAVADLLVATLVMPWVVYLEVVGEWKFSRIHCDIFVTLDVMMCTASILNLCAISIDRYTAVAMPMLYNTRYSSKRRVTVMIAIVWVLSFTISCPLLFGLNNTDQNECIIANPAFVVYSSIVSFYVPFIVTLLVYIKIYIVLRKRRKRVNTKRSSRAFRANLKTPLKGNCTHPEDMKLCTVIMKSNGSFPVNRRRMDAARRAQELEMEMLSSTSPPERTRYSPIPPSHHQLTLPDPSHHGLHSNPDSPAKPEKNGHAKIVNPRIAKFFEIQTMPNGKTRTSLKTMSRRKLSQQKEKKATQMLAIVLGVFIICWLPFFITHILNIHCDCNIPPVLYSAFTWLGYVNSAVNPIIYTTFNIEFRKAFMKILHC
Chain of Sigma non-opioid intracellular receptor 1 (Q60492 whole entry): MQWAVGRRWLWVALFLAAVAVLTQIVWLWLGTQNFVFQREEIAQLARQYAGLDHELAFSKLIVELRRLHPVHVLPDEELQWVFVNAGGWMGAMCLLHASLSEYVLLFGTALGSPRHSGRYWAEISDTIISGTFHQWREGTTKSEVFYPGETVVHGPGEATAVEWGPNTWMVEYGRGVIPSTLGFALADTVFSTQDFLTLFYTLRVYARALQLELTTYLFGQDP
Chain of D(1A) dopamine receptor (P18901 whole entry): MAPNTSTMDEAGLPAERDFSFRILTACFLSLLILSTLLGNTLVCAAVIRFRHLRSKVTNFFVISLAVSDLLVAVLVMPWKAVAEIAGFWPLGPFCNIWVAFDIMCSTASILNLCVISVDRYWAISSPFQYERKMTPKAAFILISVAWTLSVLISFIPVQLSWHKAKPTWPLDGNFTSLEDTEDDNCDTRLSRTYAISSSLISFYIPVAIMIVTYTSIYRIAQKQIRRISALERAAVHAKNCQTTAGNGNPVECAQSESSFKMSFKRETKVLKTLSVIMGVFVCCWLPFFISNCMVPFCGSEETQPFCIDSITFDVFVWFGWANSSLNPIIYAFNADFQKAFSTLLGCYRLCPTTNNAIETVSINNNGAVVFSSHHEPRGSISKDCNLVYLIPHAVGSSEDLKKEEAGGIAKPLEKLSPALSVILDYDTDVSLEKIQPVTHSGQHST
Chain of D(3) dopamine receptor (Rattus norvegicus) (P19020 whole entry): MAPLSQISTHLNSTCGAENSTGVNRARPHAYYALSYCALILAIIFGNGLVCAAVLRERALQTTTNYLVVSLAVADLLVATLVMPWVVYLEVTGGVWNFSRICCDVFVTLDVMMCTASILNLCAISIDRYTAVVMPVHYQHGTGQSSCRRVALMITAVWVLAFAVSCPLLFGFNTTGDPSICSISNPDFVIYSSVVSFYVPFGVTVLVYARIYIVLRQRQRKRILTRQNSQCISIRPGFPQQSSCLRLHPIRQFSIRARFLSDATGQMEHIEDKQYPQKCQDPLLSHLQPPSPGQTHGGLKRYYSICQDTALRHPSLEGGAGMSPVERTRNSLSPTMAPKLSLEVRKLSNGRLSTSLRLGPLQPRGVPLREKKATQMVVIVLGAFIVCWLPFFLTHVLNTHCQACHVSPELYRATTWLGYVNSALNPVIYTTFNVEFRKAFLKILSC
Chain of 5-hydroxytryptamine receptor 2A (Rattus norvegicus) (P14842 whole entry): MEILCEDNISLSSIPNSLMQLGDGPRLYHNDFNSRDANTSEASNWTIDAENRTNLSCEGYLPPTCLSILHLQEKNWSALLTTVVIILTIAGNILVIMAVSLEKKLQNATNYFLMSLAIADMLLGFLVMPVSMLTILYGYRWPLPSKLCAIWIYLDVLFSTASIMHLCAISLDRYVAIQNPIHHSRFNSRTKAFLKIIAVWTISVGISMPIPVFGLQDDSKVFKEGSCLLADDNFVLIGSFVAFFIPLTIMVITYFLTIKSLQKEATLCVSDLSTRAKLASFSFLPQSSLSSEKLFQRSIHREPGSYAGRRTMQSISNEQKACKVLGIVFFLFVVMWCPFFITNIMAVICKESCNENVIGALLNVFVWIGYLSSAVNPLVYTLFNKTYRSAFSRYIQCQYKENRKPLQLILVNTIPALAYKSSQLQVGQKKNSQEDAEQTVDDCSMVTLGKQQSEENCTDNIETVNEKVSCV

Structure (SMILES) | Ki [1] [µM] | Ki [2] [µM] | Ratio Ki [5] | further results
COC(=O)[C@]1(c2ccccc2)C[C@H]1CN1CCC(O)(c2ccc(Cl)cc2)CC1 | 0.011 | 0.04 | 3.6 | Ki [3]: > 10 µM; Ki [4]: 5.62 µM
CN1CCN(CCc2ccc(Cl)c(Cl)c2)CC1 | – | – | – | Activity [6]: Active
CC(C)OC(=O)[C@@]1(c2ccccc2)C[C@@H]1CN1CCC(O)(c2ccc(Cl)cc2)CC1 | 0.007 | 1.84 | > 250 | K [7]: 3.26 h⁻¹; solubility [8]: 3.1 mg/mL (≈ 7.24 mM); half-life [9]: 83.6 h; half-life [10]: 91 h; K [11]: 0.009 h⁻¹; K [12]: 0.009 h⁻¹; half-life [13]: 0.38 h; half-life [14]: 1.14 h; K [15]: 0.51 h⁻¹; half-life [16]: 65.2 h; K [17]: 0.01 h⁻¹; Activity [18]: inactive; Activity [19]: inactive; Activity [20]: inactive; Activity [21]: inactive; Activity [22]: inactive; Activity [23]: inactive; Activity [24]: Active
CCCN1CCC=C(c2cc(-c3ccc(C)cc3)no2)C1 | 0.0043 | – | – | –
CCOC(=O)[C@]1(c2ccccc2)C[C@@H]1CN1CCC(O)(c2ccc(Cl)cc2)CC1 | 0.00135 | 0.057 | 42.2 | –
COC(=O)C1(c2ccccc2)CC1CN1CCC(O)(c2ccc(Cl)cc2)CC1 (racemic) | 0.0146 | 0.0611 | – | Ki [3]: > 10 µM; Ki [4]: 5.2 µM
CCCOC(=O)[C@@]1(c2ccccc2)C[C@H]1CN1CCC(O)(c2ccc(Cl)cc2)CC1 | 0.033 | 0.29 | 8.8 | –
O=C(O)[C@@]1(c2ccccc2)C[C@@H]1CN1CCC(O)(c2ccc(Cl)cc2)CC1 | 0.445 | 0.65 | 1.5 | –
CCCOC(=O)[C@]1(c2ccccc2)C[C@@H]1CN1CCC(O)(c2ccc(Cl)cc2)CC1 | 0.014 | 0.146 | 10.4 | –
COC(=O)C1(c2ccccc2)CC1CN1CCC(O)(c2ccc(Cl)cc2)CC1 (single isomer, unassigned; (+)) [listing 1 of 2 here] | – | – | 14.5 | –
CN1CC[C@]23c4c5ccc(O)c4O[C@H]2[C@@H](O)C=C[C@H]3[C@H]1C5 | – | – | – | Activity [25]: inactive
CCOC(=O)[C@@]1(c2ccccc2)C[C@@H]1CN1CCC(O)(c2ccc(Cl)cc2)CC1 | 0.052 | 1.3 | 25 | –
CC(C)OC(=O)[C@]1(c2ccccc2)C[C@@H]1CN1CCC(O)(c2ccc(Cl)cc2)CC1 | 0.02 | 0.209 | 10.5 | Activity [26]: inactive; Activity [27]: inactive
CCCOC(=O)[C@]1(c2ccccc2)C[C@H]1CN1CCC(O)(c2ccc(Cl)cc2)CC1 | 0.012 | 0.073 | 6.1 | –
COC(=O)C1(c2ccccc2)CC1CN1CCC(O)(c2ccc(Cl)cc2)CC1 (single isomer, unassigned; (+)) [listing 2 of 2 here] | 0.00151 | 0.0219 | – | Ki [3]: > 10 µM; Ki [4]: 3.23 µM
COC(=O)[C@@]1(c2ccccc2)C[C@@H]1CN1CCC(O)(c2ccc(Cl)cc2)CC1 | 0.129 | 0.142 | 1.1 | Ki [3]: > 10 µM; Ki [4]: 4.97 µM
CCCOC(=O)[C@@]1(c2ccccc2)C[C@@H]1CN1CCC(O)(c2ccc(Cl)cc2)CC1 | 0.013 | 0.171 | 13.2 | –
COC(=O)C1(c2ccccc2)CC1CN1CCC(O)(c2ccc(Cl)cc2)CC1 (single isomer, unassigned; (-)) | 0.0056 | 0.0234 | – | Ki [3]: > 10 µM; Ki [4]: 0.378 µM
CCOC(=O)[C@@]1(c2ccccc2)C[C@H]1CN1CCC(O)(c2ccc(Cl)cc2)CC1 | 0.045 | 0.918 | 20.4 | –
CC(C)OC(=O)[C@@]1(c2ccccc2)C[C@H]1CN1CCC(O)(c2ccc(Cl)cc2)CC1 | 0.067 | 1.64 | 24.4 | Activity [18]: Active; Activity [28]: Active; Activity [26]: inactive; Activity [27]: inactive
O=C(CCCN1CCC(O)(c2ccc(Cl)cc2)CC1)c1ccc(F)cc1 [HALOPERIDOL] | – | 0.016 | – | –
CC(C)OC(=O)[C@]1(c2ccccc2)C[C@H]1CN1CCC(O)(c2ccc(Cl)cc2)CC1 | 0.043 | 0.214 | 5 | Activity [18]: Active; Activity [29]: Dose-dependent effect; Activity [30]: inactive; Activity [26]: inactive
CCOC(=O)[C@]1(c2ccccc2)C[C@H]1CN1CCC(O)(c2ccc(Cl)cc2)CC1 | 0.045 | 0.107 | 2.4 | –
